Broadly, the IC50 is the midpoint of a concentration-inhibition curve. Read a high IC50 as weaker potency.

The record followed here is ChEMBL document CHEMBL1149278, “Synthesis and structure-activity relationship studies for hydantoins and analogues as voltage-gated sodium channel ligands” (J Med Chem, 2004).

This experiment in a line: Displacement of [3H]BTX-B from voltage gated sodium channel in rat cerebral cortex synaptoneurosomes. The format is tissue-based. The essentials:
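Rat cerebral cortex synaptoneurosomes (~1 mg protein), stored frozen at –70 °C, thawed and resuspended in HEPES incubation buffer. […] Filtration assay; nonspecific binding defined with 300 μM veratridine. Triplicates, DPH control run alongside. IC50 by Probit analysis, using only points with 10–90% inhibition.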
A general note: Displacement assays read how much labelled ligand stays bound in the presence of the test substance.
`CC(O)(C(=O)N1CCN(C(c2ccccc2)c2ccccc2)CC1)c1ccccc1` (stereo not given): the IC50 came out at 6.3 µM.
In the case of `CCCCCCCCCC1(c2ccccc2)OC(=O)NC1=O` (stereo not given), the IC50 was determined as 11 µM.
For the molecule `CCCCCCCCCC(N)(C(=O)O)c1ccccc1` (stereo not given), the IC50 came to 274 µM.
`CCCCCCCCCC1(c2ccccc2)NC(=O)NC1=O` (stereo not given) displayed an IC50 of 5 µM. Against the preceding molecule, the IC50 is about 55-fold lower.
Under `CCCCCC(N)(C(=O)O)c1ccccc1` (stereo not given) stands more than 500 µM; under `CCCC1(c2ccccc2)OC(=O)NC1=O` (stereo not given), 448 µM.
`CCCCCCCC(O)(C(=O)O)c1ccccc1` (stereo not given) had an IC50 of more than 500 µM.
Under `CCC(O)(C(=O)NCCc1ccccc1)c1ccccc1` (stereo not given) stands 30 µM; under `CCCCCC1(c2ccccc2)NC(=O)N(CN2CCN(C(c3ccccc3)c3ccccc3)CC2)C1=O` (stereo not given), 1.3 µM; under `CCCCCCCC1(c2ccccc2)NC(=O)NC1=O` (stereo not given), 5 µM.
Under `CCCCCCCC1(c2ccccc2)OC(=O)NC1=O` (stereo not given) stands 30 µM; under `CCCCCC(O)(C(=O)O)c1ccccc1` (stereo not given), more than 500 µM; under `CCC(O)(C(N)=O)c1ccccc1` (stereo not given), more than 500 µM.
Molecule `CCCC(O)(C(N)=O)c1ccccc1` (stereo not given) returned an IC50 of 500 µM.
Consider `CCCCCC1(c2ccccc2)OC(=O)NC1=O` (stereo not given), for which the IC50 was found to be 112 µM.
`CCCCCCCCCC1(c2ccccc2)NC(=O)N(Cc2ccccc2)C1=O` (stereo not given) returned an IC50 of 5.1 µM.
As for `CCC1(c2ccccc2)NC(=O)N(S(C)(=O)=O)C1=O` (stereo not given), the IC50 is more than 500 µM.
As for `CCCCCC1(c2ccccc2)NC(=O)NC1=O` (stereo not given), the half-maximal inhibitory concentration (IC50) was determined as 39 µM.
With `CCCCCC(O)(C(=O)NCCC(c1ccccc1)c1ccccc1)c1ccccc1` (stereo not given) the figure was 5.3 µM; with `CCCCCCCCCC1(c2ccccc2)NC(=O)N(S(C)(=O)=O)C1=O` (stereo not given), 11 µM; with `CCC1(c2ccccc2)NC(=O)NC1=O` (stereo not given), more than 200 µM.
Molecule `CCCCCC(O)(C(=O)N1CCN(C(c2ccccc2)c2ccccc2)CC1)c1ccccc1` (stereo not given) showed an IC50 of 4.8 µM.
With `CCCCCC1(c2ccccc2)NC(=O)N(Cc2ccccc2)C1=O` (stereo not given) the figure was 6.9 µM; with `CCCC(O)(C(=O)O)c1ccccc1` (stereo not given), more than 500 µM; with `O=C1NC(c2ccccc2)(c2ccccc2)C(=O)N1CCN1CCN(C(c2ccccc2)c2ccccc2)CC1`, 0.22 µM.
Under `CCCCCC(O)(C(=O)NCCc1ccccc1)c1ccccc1` (stereo not given) stands 5 µM; under `CCCCCC(O)(C(=O)NCCCc1ccccc1)c1ccccc1` (stereo not given), 2.5 µM; under `CCCCCCCCCC(O)(C(N)=O)c1ccccc1` (stereo not given), 6.5 µM.
As to `CCCCCCCC1(c2ccccc2)NC(=O)N(CN2CCN(C(c3ccccc3)c3ccccc3)CC2)C1=O` (stereo not given), the IC50 was determined as 2.2 µM.
`CCC1(c2ccccc2)NC(=O)N(S(=O)(=O)c2ccc(C)cc2)C1=O` (stereo not given): the IC50 was determined as 51 µM.
Under `CCC1(c2ccccc2)NC(=O)N(CN2CCN(C(c3ccccc3)c3ccccc3)CC2)C1=O` (stereo not given) stands 3.3 µM; under `CC(O)(C(N)=O)c1ccccc1` (stereo not given) [ATROLACTAMIDE], more than 500 µM; under `CCCCCCCC1(c2ccccc2)NC(=O)N(S(C)(=O)=O)C1=O` (stereo not given), 13 µM.
For `CCC(O)(C(=O)O)c1ccccc1` (stereo not given), the IC50 is more than 500 µM.
Under `CCCCCC(O)(C(N)=O)c1ccccc1` (stereo not given) stands 178 µM; under `CCCCCCCC(O)(C(=O)OCC)c1ccccc1` (stereo not given), 36 µM; under `O=C1NC(c2ccccc2)(c2ccccc2)C(=O)N1CN1CCN(C(c2ccccc2)c2ccccc2)CC1`, 4.5 µM.
In turn, `CCCCCCCC(O)(C(N)=O)c1ccccc1` (stereo not given) displayed an IC50 of 9 µM.
In turn, `CCCC1(c2ccccc2)NC(=O)NC1=O` (stereo not given) yielded an IC50 of 162 µM.
`CCCC1(c2ccccc2)NC(=O)N(S(C)(=O)=O)C1=O` (stereo not given) came in with an IC50 of 500 µM.
The molecule `CCCCCCCC(N)(C(=O)O)c1ccccc1` (stereo not given) had an IC50 of 300 µM.
`CCOC(=O)C(O)(CC)c1ccccc1` (stereo not given) gave an IC50 of more than 200 µM.
In turn, `CCC(N)(C(=O)O)c1ccccc1` (stereo not given) came in with an IC50 of more than 500 µM.
In the case of `CCCCCC1(c2ccccc2)NC(=O)N(S(C)(=O)=O)C1=O` (stereo not given), the IC50 turned out to be 112 µM.
As for `CCC(OCCCc1ccccc1)(C(=O)NCCCc1ccccc1)c1ccccc1` (stereo not given), the IC50 is 4.3 µM.
Under `CCCCCCCCCC(O)(C(=O)O)c1ccccc1` (stereo not given) stands 84 µM; under `CCC1(c2ccccc2)NC(=O)N(CCN2CCN(C(c3ccccc3)c3ccccc3)CC2)C1=O` (stereo not given), 1.1 µM.
Under `CCC(O)(C(=O)NCCCc1ccccc1)c1ccccc1` (stereo not given) stands 8.2 µM.
Under `CCC(O)(C(=O)NCCC(c1ccccc1)c1ccccc1)c1ccccc1` (stereo not given) stands 35 µM; under `CCCCC1(c2ccccc2)NC(=O)NC1=O` (stereo not given), 103 µM.
